Drawing on ChEMBL document CHEMBL4513216, “Probing the Open Global Health Chemical Diversity Library for Multistage-Active Starting Points for Next-Generation Antimalarials” (ACS Infect Dis, 2020), this text covers cytotoxicity for 40 compounds.

SMILES strings stand for the structures.

The nature of the data set: Toxicity liver stage against HepG2, at 10uM. Format: cell-based. Also on record: test concentration 10 uM, cell line HepG2-A16-CD81EGFP. Conditions: human, HepG2-A16-CD81EGFP cells; read-out: INHIBITION
In short, it runs like this: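 Uninfected HepG2-A16-CD81EGFP cells, 3 × 10^3 per well, 1536-well, plated on prespotted compound at 10 μM final, parasite-free screening media added to match infected plates; puromycin 10 μM positive, DMSO 0.5% negative; run in parallel with 48 h PbLuc assay at 37 °C, 5% CO2; viability by CellTiter-Glo luminescence, normalized to controls.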

On to `O=C(Cc1cccc(F)c1)NCCNCc1cccnc1`, for which the cytotoxicity at 10 µM is -1.56%.
Regarding `COc1ccc(CCNC(=O)C2CC2)c(Cl)c1`, the cytotoxicity at 10 µM was -2.43%.
To `CC(NCc1ccc(-c2ccc(Cl)cc2)o1)c1nnc2n1CCC2` (stereo not given) belongs -2.04%.
For the compound `Cc1cn(-c2ccccc2)nc1NS(=O)(=O)c1ccc(C(=O)O)cc1`, the cytotoxicity at 10 µM is -5.51%.
To `CCOc1nn(CC)cc1-c1nnc(SCc2cccnc2)n1CC` belongs -0.244%; to `COC(=O)CCCNC(=O)N1CCc2c([nH]c3ccc(Cl)cc23)C1`, 9.43%.
For `O=C(c1cccs1)N1CCOCC2(C1)CN(c1cccnc1)C(=O)CO2` (stereo not given) the value was 3.36%; for `CN(C)C(=O)c1cc(-c2ccccc2)[nH]n1`, -4.5%; for `CCCc1nnc(N2CC[C@](C)(O)[C@H](C)C2)s1`, -10.4%.
To `COc1cccc(-n2cc3[nH]c(=O)n(Cc4cccc(F)c4)n3c2=O)c1` belongs 0.647%; to `CN(C)C(=O)N[C@@H]1CN(S(C)(=O)=O)[C@@H]2CCCO[C@@H]21`, 2.62%; to `CN(C)CCOCc1nnc2n1CCN(Cc1cccs1)CC2`, 9.03%.
For the compound `CCc1noc(C)c1C(=O)NCc1c(C)nn(CCOC)c1C`, the cytotoxicity at 10 µM is -9.35%.
For `CO[C@H]1CN(C(=O)OC(C)(C)C)CC1NCc1ccn(C)c1` (stereo not given in full) the value was -45.9%; for `CC(=O)N(Cc1ncc(C)o1)C1CCN(CCCc2cnn(C)c2)C1` (stereo not given), 8.11%; for `Cc1csc(Nc2nccnc2C2CCCN2CC(N)=O)n1` (stereo not given), -20.8%.
Turning to `COCCC1COC2(CCN(C(=O)C3CCCC3)CC2)C1` (stereo not given), the cytotoxicity at 10 µM was found to be 6.13%.
For `CCNC(=O)NC[C@@H]1C=C(C)[C@H](CC(=O)NCCN(C)C)C[C@H]1C(C)C` the value was 2.43%; for `CSc1ccc(C2CC(=O)Nc3c2c(=O)[nH]c2ncnn32)cc1` (stereo not given), -8.22%.
To `c1ccc(COCCN2CCc3[nH]cnc3C2c2ccco2)cc1` (stereo not given) belongs -2.01%; to `Cn1cc(C(=O)N2CCCC(Cc3cccc4ncccc34)C2)cn1` (stereo not given), 4.88%.
For `Oc1nc(N2CCCC2)nc2nccc(-c3ccccn3)c12` the value was 1.36%.
For `COCC(=O)N1CCC2(CC1)CN(c1ccsc1)C(=O)CO2`, the cytotoxicity at 10 µM was -75.6%.
To `CC(C)(C)OC(=O)NCC1CCN(C(=O)c2ccccc2O)C1` (stereo not given) belongs -3.73%.
For `CC(C)NC(=O)N1CCC2(CC(=O)N(c3cccc(C#N)c3)C2)C1` (stereo not given) the value was 5.66%.
To `CN(C)c1ccc(C2CCN(c3cnccn3)CC2)nc1` belongs -11.2%.
Take `COc1ccccc1CN1C[C@@H]2CN(Cc3cccnc3)CCO[C@@H]2C1`: the cytotoxicity at 10 µM was found to be 12.3%.
For `Cn1ccnc1C1CCN(CCN2CCOCC2)CC1` the value was 4.69%; for `NCc1n[nH]c(-c2ccc(Br)cc2)n1`, 19.7%.
To `Cc1cc(C)n(C2CN(c3nc(-c4ccncc4)nc4c3CCC4)C2)n1` belongs -33.6%; to `CN1CCN(C(=O)Cc2ccc(F)cc2)Cc2cccnc21`, 0.0773%; to `OCCOc1nc(-c2ccccc2Cl)no1`, -10.5%.
To `O=C(CC1CSc2nccc(=O)n21)NCc1cc(-c2ccco2)on1` (stereo not given) belongs -11.3%; to `Cc1ccc(CSc2nc(N)cc(NCCC(N)=O)n2)cc1`, 0.375%; to `CS(=O)(=O)c1ccccc1NCc1ccc(Cn2ccnc2)cc1`, 1.67%.
Regarding `O=C1CC2(CCN(Cc3ccoc3)C2)CN1c1cncnc1` (stereo not given), the cytotoxicity at 10 µM was -69.4%.
To `CCc1ncc2c(n1)CN(CCCc1nc3ccccc3o1)CC2` belongs -10.6%; to `O=C(Nc1cnn(CC(=O)N2CCCO2)c1)c1ccccc1`, -0.134%; to `CC(C)c1ccc(OCCC(=O)N(C)C)cc1`, 3.81%.
For `O=C(NCCN1CCOCC1)c1scnc1Cl` the value was -2.09%.
